Entries after “also recorded” stand apart in the source; their conditions may differ.
Legend:
Format in all cases: cell-based
KV3.1 = target: T1, KV3.1 (Mus musculus, UniProt P15388); experiment: whole-cell patch-clamp, off-target channel, 10 μM compound; settings: for sensitivity of channel to compound: vs 0.1% DMSO
T1 sequence (P15388 1-585 isoform P15388-3): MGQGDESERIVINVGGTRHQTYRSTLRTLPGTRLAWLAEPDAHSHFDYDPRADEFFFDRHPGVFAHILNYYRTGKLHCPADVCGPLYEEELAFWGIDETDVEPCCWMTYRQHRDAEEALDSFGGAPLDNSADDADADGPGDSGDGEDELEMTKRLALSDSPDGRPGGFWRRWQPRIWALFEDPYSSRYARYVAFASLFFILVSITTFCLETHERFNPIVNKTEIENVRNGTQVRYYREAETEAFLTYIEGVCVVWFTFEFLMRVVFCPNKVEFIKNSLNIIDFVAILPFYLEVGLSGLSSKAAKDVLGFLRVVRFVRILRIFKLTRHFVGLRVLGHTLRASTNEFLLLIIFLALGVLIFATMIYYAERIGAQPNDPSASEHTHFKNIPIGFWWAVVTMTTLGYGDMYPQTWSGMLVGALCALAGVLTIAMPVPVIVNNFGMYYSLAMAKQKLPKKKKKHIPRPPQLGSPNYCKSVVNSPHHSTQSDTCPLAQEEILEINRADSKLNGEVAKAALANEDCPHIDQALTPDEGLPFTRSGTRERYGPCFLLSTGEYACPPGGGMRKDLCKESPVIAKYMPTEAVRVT
In short: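 KV channels in transiently transfected HEK293T cells, whole-cell. Pipette (mM): 140 KCl, 2.5 MgCl2, 11 EGTA, 10 HEPES, pH 7.4. Bath (mM): 145 NaCl, 2.8 KCl, 2 CaCl2, 1 MgCl2, 10 glucose, 10 HEPES, pH 7.4. 0.1% DMSO bath applied, then 10 μM test compound. DMSO vs compound inhibition ratio compared by unpaired t-test, n = 5.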

[1] = target: T2, mouse Otop1 (mOtop1) channels (Mus musculus, UniProt Q80VM9); experiment: whole-cell patch-clamp, "on-current" analysis of acid/alkali-evoked currents
T2 sequence (Q80VM9 1-600): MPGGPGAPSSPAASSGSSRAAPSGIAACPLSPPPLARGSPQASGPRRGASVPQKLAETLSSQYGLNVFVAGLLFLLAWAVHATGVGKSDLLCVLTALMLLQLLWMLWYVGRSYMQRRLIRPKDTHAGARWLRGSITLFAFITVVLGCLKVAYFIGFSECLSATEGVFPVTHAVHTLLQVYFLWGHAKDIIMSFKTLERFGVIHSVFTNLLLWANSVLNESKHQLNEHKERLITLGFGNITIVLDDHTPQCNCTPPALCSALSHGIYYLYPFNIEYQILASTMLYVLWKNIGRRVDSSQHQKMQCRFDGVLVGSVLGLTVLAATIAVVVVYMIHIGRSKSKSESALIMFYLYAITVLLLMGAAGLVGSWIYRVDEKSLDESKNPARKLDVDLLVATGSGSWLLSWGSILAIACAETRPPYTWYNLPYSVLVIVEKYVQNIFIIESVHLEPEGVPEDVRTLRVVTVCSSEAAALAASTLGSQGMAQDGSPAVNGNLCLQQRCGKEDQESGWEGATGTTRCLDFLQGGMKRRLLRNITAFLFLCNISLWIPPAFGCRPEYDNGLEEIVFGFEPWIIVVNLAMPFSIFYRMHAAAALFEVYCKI

[2] = target: T3, mOtop1 channels co-expressed in HEK293 cells (Mus musculus, UniProt Q80VM9); experiment: live cell intracellular pH imaging; settings: 10 μM; for effect on intracellular pH changes mediated by mOtop1, acidification: extracellular pH 6.0/5.0; for effect on intracellular pH changes mediated by mOtop1, alkalinization: extracellular pH 8.5
T3 sequence (Q80VM9 1-600): T2 sequence (Q80VM9 1-600)
In short: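 HEK293 cells were electroporated (180 V, 25 ms) with pHmScarlet-mTurquise2, with or without mOtop1, and imaged 24 h later. Cells sat in pH 7.4 solution (mM: 140 KCl, 10 NaCl, 1 MgCl2, 20 HEPES), then were shifted to pH 8.5 (Tris), 6.0 (MES) or 5.0 (HomoPIPES). Test compound was 10 μM in the stimulus solution, with acetic acid pH 5.0 as positive control. FpHmScarlet/FmTurquise2 ratio read every 2 s.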

[3] = target: T4, Otop1 channels from human origin (hOtop1) (Homo sapiens, UniProt Q7RTM1); experiment: whole-cell patch-clamp, pH 5.5-evoked currents; settings: 10 μM
T4 sequence (Q7RTM1 1-612): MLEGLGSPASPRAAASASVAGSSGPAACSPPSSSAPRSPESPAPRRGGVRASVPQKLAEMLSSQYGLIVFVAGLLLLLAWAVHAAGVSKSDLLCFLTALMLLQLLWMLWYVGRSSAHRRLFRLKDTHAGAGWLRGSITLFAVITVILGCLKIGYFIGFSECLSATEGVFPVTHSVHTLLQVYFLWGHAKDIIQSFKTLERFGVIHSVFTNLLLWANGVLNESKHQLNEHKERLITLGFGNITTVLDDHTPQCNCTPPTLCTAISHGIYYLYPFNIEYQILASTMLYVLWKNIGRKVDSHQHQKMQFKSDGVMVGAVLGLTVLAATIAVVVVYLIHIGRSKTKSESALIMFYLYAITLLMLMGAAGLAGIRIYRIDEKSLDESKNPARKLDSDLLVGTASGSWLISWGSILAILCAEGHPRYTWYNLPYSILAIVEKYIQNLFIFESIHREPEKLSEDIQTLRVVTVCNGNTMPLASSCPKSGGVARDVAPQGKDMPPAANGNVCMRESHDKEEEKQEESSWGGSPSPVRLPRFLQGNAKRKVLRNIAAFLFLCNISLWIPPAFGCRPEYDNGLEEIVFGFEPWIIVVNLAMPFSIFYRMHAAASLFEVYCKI
In short: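 Channel plasmid (2.5 μg) was co-transfected with EGFP plasmid (0.5 μg) using Lipofectamine 2000 into PAC-knockout HEK293T cells. Whole-cell recording 16–24 h after seeding, with Cs-aspartate pipette solution (pH 7.3). Currents evoked by pH 5.5 bath (160 mM NMDG-Cl, 2 mM CaCl2, 10 mM MES); test compound 10 μM.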

CaV1.2 = CaV1.2 (Mus musculus, UniProt Q01815); experiment: whole-cell patch-clamp, off-target channel, 10 μM compound; settings: for sensitivity of channel to compound: vs 0.1% DMSO
In short: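 CaV channels in transfected HEK293T cells, whole-cell. Pipette (mM): 120 CsMeSO3, 2 Mg-ATP, 11 EGTA, 10 HEPES, pH 7.4. Bath (mM): 138 NaCl, 5.6 KCl, 2.6 CaCl2, 20 TEA-Cl, 5 glucose, 5 HEPES, pH 7.4. 0.1% DMSO bath applied before 10 μM test compound. Inhibition ratios compared by unpaired t-test, n = 5.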

[4] = EC50s, enhancing acid-evoked Otop1 currents, summary statement
[5] = apparent EC50, potentiation of mOtop1 currents, pH 5.5, on-current analysis, n = 5

Chain of CaV1.2 (Q01815 whole entry): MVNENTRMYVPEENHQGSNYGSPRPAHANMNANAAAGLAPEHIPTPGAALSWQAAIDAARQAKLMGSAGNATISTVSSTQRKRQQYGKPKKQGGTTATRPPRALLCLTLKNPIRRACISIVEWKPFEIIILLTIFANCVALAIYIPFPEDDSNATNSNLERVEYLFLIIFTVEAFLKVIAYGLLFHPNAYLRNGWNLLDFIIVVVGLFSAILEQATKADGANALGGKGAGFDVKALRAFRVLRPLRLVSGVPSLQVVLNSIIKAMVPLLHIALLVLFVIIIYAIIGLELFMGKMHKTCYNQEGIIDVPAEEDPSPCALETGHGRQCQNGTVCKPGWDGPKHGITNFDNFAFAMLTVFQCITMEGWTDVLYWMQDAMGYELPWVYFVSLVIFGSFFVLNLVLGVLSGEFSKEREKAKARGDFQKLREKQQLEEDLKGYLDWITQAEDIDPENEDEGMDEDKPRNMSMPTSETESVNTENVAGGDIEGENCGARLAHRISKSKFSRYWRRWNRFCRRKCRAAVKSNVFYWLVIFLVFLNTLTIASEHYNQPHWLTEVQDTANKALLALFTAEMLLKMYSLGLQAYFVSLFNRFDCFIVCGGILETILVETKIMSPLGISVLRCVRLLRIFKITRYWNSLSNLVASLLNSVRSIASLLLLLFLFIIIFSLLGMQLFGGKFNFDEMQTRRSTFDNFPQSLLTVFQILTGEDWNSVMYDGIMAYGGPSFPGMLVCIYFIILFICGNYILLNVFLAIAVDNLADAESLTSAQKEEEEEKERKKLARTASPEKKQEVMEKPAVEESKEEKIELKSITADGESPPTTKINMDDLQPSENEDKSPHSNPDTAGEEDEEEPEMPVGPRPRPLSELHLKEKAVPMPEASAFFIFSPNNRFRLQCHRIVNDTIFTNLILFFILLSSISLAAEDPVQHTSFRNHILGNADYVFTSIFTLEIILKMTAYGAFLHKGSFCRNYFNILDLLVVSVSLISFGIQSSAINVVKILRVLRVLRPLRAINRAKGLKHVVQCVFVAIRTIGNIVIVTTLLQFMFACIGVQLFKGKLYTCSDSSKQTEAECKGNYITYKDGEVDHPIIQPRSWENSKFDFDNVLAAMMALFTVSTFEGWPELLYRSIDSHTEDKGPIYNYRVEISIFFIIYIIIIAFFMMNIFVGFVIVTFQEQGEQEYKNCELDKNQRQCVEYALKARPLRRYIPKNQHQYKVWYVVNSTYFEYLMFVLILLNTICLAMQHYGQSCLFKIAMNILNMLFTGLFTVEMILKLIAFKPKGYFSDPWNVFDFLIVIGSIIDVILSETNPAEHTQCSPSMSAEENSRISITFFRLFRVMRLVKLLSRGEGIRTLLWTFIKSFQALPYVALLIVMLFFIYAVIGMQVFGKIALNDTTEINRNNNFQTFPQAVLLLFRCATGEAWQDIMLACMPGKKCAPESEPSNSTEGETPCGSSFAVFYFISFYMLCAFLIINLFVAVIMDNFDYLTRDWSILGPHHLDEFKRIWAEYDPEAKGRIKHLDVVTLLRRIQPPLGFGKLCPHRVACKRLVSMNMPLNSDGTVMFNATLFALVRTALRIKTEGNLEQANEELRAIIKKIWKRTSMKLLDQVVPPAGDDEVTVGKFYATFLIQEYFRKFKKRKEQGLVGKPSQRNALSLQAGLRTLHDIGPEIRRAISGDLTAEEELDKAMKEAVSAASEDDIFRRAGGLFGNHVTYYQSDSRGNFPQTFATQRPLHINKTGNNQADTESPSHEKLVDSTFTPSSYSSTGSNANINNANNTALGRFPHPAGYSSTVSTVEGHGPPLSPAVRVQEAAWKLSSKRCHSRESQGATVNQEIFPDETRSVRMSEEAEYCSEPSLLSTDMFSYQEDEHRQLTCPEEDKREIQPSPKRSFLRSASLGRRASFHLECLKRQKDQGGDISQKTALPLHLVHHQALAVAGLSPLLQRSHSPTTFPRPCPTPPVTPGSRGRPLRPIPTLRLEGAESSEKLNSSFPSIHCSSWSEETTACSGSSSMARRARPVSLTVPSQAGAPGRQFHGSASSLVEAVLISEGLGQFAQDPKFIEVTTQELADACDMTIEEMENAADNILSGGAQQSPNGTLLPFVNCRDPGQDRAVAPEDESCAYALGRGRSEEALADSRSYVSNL

sensitivity of channel to compound (KV3.1)	direct activation of the Otop1 channel [1]	effect on pH 3.5-activated mOtop1 currents ([1]; 10 μM)	EC50 [1, 4] [µM]	EC50 [1, 5] [µM]	effect on intracellular pH changes mediated by mOtop1, acidification [2]	effect on intracellular pH changes mediated by mOtop1, alkalinization [2]	effect on hOtop1 currents [3]	inhibition ratio (KV3.1) [%]	effect on mOtop1 activity at alkaline or neutral pH ([1]; 10 μM, alkaline and neutral pH)	effect on pH 4.5-6.0 acid-activated mOtop1 currents ([1]; 10 μM, compared to the pH 3.5 group, Fig 1E)	EC50 ([1]; EC50, potentiation of mOtop1 currents, pH 6.0, on-current analysis, n = 5) [µM]	SMILES	effect on pH 5.5-activated mOtop1 currents ([1]; 10 μM, pH 5.5)	sensitivity of channel to compound (CaV1.2)	inhibition ratio (CaV1.2) [%]
completely resistant	without directly activating	did not potentiate	~10	12.2 ± 3.4	increases intracellular pH changes	no effect	potent potentiation effects	–	–	–	–	Cc1cc(NC(=O)c2ccc(Br)o2)ccc1NC(=O)c1ccco1 [B2FAMP, 5-Bromo-N-[4-(2-furoylamino)-3-methylphenyl]-2-furamide]	robust potentiation effects; also recorded: markedly potentiated; also recorded: potent potentiation effects	completely resistant	–
–	without directly activating	no detectable effect	~10	10.3 ± 2.6	increases intracellular pH changes	no effect	potent potentiation effects	15.2	did not affect	potently potentiated	8.9 ± 4.7	Cc1ccc(C(=O)Nc2ccc3ccccc3c2)o1 [MFaN, 5-methyl-N-2-naphthyl-2-furamide]	robust potentiation effects; also recorded: potent potentiation effects	completely resistant	–

SMILES	sensitivity of channel to compound (KV3.1)	direct activation of the Otop1 channel [1]	effect on pH 3.5-activated mOtop1 currents ([1]; 10 μM)	EC50 [1, 4] [µM]	EC50 [1, 5] [µM]	effect on intracellular pH changes mediated by mOtop1, acidification [2]	effect on intracellular pH changes mediated by mOtop1, alkalinization [2]	effect on hOtop1 currents [3]	inhibition ratio (KV3.1) [%]	effect on mOtop1 activity at alkaline or neutral pH ([1]; 10 μM, alkaline and neutral pH)	effect on pH 4.5-6.0 acid-activated mOtop1 currents ([1]; 10 μM, compared to the pH 3.5 group, Fig 1E)	EC50 ([1]; EC50, potentiation of mOtop1 currents, pH 6.0, on-current analysis, n = 5) [µM]	effect on pH 5.5-activated mOtop1 currents ([1]; 10 μM, pH 5.5)	sensitivity of channel to compound (CaV1.2)	inhibition ratio (CaV1.2) [%]
CC(C)c1noc2ncc(C(=O)c3ccccc3O)cc12 [HIMOP, (2-hydroxyphenyl)-(3-propan-2-yl-5-isoxazolo[5,4-b]pyridinyl)methanone]	completely resistant	without directly activating	did not potentiate	~10	16.8 ± 6.5	increases intracellular pH changes	small but statistically significant increase in pHi; also recorded: increases intracellular pH changes; also recorded: slightly but significantly enhance	potent potentiation effects	–	–	–	–	robust potentiation effects; also recorded: markedly potentiated; also recorded: potent potentiation effects	–	15.6
